Measured values collected from several papers.
Protocols differ between the studies behind these lines.
Read-out: DPPH scavenging

| Compound | technique | time | IC50 |
| --- | --- | --- | --- |
| Oc1cc(O)c2c(c1)O[C@H](c1ccc(O)c(O)c1)[C@@H](O)C2 |  |  | 31.2 µM |
| Cc1cc(C(C)(C)C)c(O)c(C(C)(C)C)c1 | absorbance | 30 min | 69 µg/mL |
| Fc1ccccc1/C=N/N=C/c1ccccc1F |  |  | 2800 µM |
| CCN(CC)c1ccc(/C=N/c2ccccc2F)c(O)c1 |  |  | 38.1 µM |
| O=C1O[C@H]([C@@H](O)CO)C(O)=C1O | absorbance | 30 min | 11.6 µM |
| Clc1ccc(/C=N/N=C/c2ccc(Cl)cc2)cc1 |  |  | > 3000 µM |
| Cc1c(C)c2c(c(C)c1O)CCC(C)(C(=O)O)O2 (stereo not shown) |  |  | 221 µM |
| CCN(CC)c1ccc(/C=N/c2ccccc2Br)c(O)c1 |  |  | 40.5 µM |
| O=C1O[C@H]([C@@H](O)CO)C(O)=C1O |  |  | 350 µM |
| O=[N+]([O-])c1ccccc1/C=N/N=C/c1ccccc1[N+](=O)[O-] |  |  | 2940 µM |
